Legend:
Type in all cases: functional
IGROV-1 = assay: Cytotoxicity against human IGROV1 cells assessed as cell growth at 100 nM after 48 hrs by sulforhodamine B assay; settings: IGROV-1, 48 h, read-out: Activity
OVCAR-5 = assay: Cytotoxicity against human OVCAR5 cells assessed as cell growth at 100 nM after 48 hrs by sulforhodamine B assay; settings: OVCAR-5, 48 h, read-out: Activity
HL-60(TB) = assay: Cytotoxicity against human HL-60(TB) cells assessed as cell growth at 1 uM after 48 hrs by sulforhodamine B assay; settings: HL-60, 48 h, read-out: Activity
Summary of the method: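 NCI 60-cell panel. Cells are grown in RPMI 1640 with 5% FBS and 2 mM L-glutamine, seeded at 5000–40,000 cells/well according to doubling time, and preincubated 24 h. Time-zero plates are TCA-fixed. Compound from DMSO stock is given at five 10-fold or 1/2-log concentrations for 48 h at 37 °C, 5% CO2. Suspension cells are fixed with 80% TCA (final 16%) and SRB-stained, with absorbance at 515 nm. Percent growth is derived from Tz, control and test readings.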

MOLT-4 = assay: Cytotoxicity against human MOLT4 cells assessed as cell growth at 1 uM after 48 hrs by sulforhodamine B assay; settings: MOLT-4, 48 h, read-out: Activity
OVCAR-4 = assay: Cytotoxicity against human OVCAR4 cells assessed as cell growth at 10 uM; settings: read-out: Activity
Summary of the method: (§1)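 NCI-60 screen: cells grown in RPMI 1640 with 5% FBS and 2 mM L-glutamine, plated at 5000–40,000 cells/well according to doubling time, and preincubated 24 h at 37 °C, 5% CO2. The single 10 µM dose (DMSO stock) was added, then incubated 48 h. Cells were TCA-fixed and stained with 0.4% SRB, read at 515 nm, and growth % calculated against time-zero and control plates.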

OVCAR-8 [1] = assay: Cytotoxicity against human OVCAR8 cells assessed as cell growth at 10 uM; settings: read-out: Activity; summary of the method: as §1
COLO 205 [2] = assay: Cytotoxicity against human COLO205 cells assessed as cell growth at 1 uM after 48 hrs by sulforhodamine B assay; settings: COLO 205, 48 h, read-out: Activity
Summary of the method: (§2)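 NCI-60 five-dose screen. Cells were grown in RPMI 1640 with 5% FBS and 2 mM L-glutamine, plated at 5000–40,000 cells/well and preincubated for 24 h. Time-zero plates were TCA-fixed. DMSO-solubilized drug was added at five concentrations (10-fold or ½-log serial dilutions) for 48 h at 37 °C, 5% CO2. Cells were TCA-fixed, stained with 0.4% SRB and read at 515 nm. Percent growth used time-zero, control and test absorbances.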

SNB-19 = assay: Cytotoxicity against human SNB19 cells assessed as cell growth at 1 uM after 48 hrs by sulforhodamine B assay; settings: SNB-19, 48 h, read-out: Activity
SNB-75 = assay: Cytotoxicity against human SNB75 cells assessed as cell growth at 0.01 uM after 48 hrs by sulforhodamine B assay; settings: SNB-75, 48 h, read-out: Activity
U-251 = assay: Cytotoxicity against human U251 cells assessed as cell growth at 0.01 uM after 48 hrs by sulforhodamine B assay; settings: U-251, 48 h, read-out: Activity
Malme-3M = assay: Cytotoxicity against human MALME-3M cells assessed as cell growth at 0.01 uM after 48 hrs by sulforhodamine B assay; settings: read-out: Activity
HT-29 [3] = assay: Cytotoxicity against human HT-29 cells assessed as cell growth at 0.001 uM after 48 hrs by sulforhodamine B assay; settings: HT-29, 48 h, read-out: Activity
SK-OV-3 = assay: Cytotoxicity against human SKOV3 cells assessed as cell growth at 0.001 uM after 48 hrs by sulforhodamine B assay; settings: SK-OV-3, 48 h, read-out: Activity
K562 = assay: Growth inhibition of human K562 cells after 48 hrs by sulforhodamine B assay; settings: K562, 48 h
Summary of the method: (§3)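 NCI 60-cell screen, five-dose mode. Cells grown in RPMI 1640 with 5% FBS and 2 mM L-glutamine and plated at 5000-40,000 cells/well according to doubling time. After 24 h preincubation, a Tz plate was TCA-fixed. Five concentrations (10-fold or 1/2 log dilutions) were applied for 48 h at 37 °C. SRB staining read at 515 nm. IC50 taken from [(Ti-Tz)/(C-Tz)]×100 = 50.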

UACC-257 = assay: Growth inhibition of human UACC257 cells after 48 hrs by sulforhodamine B assay; settings: UACC-257, 48 h; summary of the method: as §3
OVCAR-8 [4] = assay: Growth inhibition of human OVCAR8 cells after 48 hrs by sulforhodamine B assay; settings: OVCAR-8, 48 h; summary of the method: as §3
[5] = Cytotoxicity against human Hs 578T cells assessed as cell growth at 0.01 uM after 48 hrs by sulforhodamine B assay; settings: read-out: Activity
MDA-MB-468 = assay: Cytotoxicity against human MDA-MB-468 cells assessed as cell growth at 0.01 uM after 48 hrs by sulforhodamine B assay; settings: MDA-MB-468, 48 h, read-out: Activity
CCRF-CEM = assay: Cytotoxicity against human CCRF-CEM cells assessed as cell growth at 100 nM after 48 hrs by sulforhodamine B assay; settings: read-out: Activity; summary of the method: as §2
NCI-H322M = assay: Cytotoxicity against human NCI-H322M cells assessed as cell growth at 100 nM after 48 hrs by sulforhodamine B assay; settings: read-out: Activity
UACC-62 = assay: Cytotoxicity against human UACC62 cells assessed as cell growth at 1 uM after 48 hrs by sulforhodamine B assay; settings: UACC-62, 48 h, read-out: Activity
PC-3 = assay: Cytotoxicity against human PC3 cells assessed as cell growth at 1 uM after 48 hrs by sulforhodamine B assay; settings: PC-3, 48 h, read-out: Activity
NCI-H460 [6] = assay: Cytotoxicity against human NCI-H460 cells assessed as cell growth at 10 uM; settings: read-out: Activity; summary of the method: as §1
COLO 205 [7] = assay: Cytotoxicity against human COLO205 cells assessed as cell growth at 10 uM; settings: read-out: Activity
Summary of the method: (§4)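 Single-dose NCI-60 screen at 10 µM. Cells were grown in RPMI 1640 with 5% FBS and 2 mM L-glutamine, then treated for 48 h at 37 °C. Protein was measured by SRB staining with absorbance at 515 nm. Percentage growth was recorded, and inhibition percentage was calculated as 100 minus growth percentage.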

HT-29 [8] = assay: Cytotoxicity against human HT-29 cells assessed as cell growth at 10 uM; settings: read-out: Activity; summary of the method: as §4
NCI-H23 = assay: Cytotoxicity against human NCI-H23 cells assessed as cell growth at 10 uM after 48 hrs by sulforhodamine B assay; settings: NCI-H23, 48 h, read-out: Activity
NCI-H460 [9] = assay: Cytotoxicity against human NCI-H460 cells assessed as cell growth at 10 uM after 48 hrs by sulforhodamine B assay; settings: NCI-H460, 48 h, read-out: Activity
TK-10 = assay: Cytotoxicity against human TK10 cells assessed as cell growth at 10 uM after 48 hrs by sulforhodamine B assay; settings: TK-10, 48 h, read-out: Activity
[10] = read-out: LC50 (the source's name)

Cc1cc(O)cc(-c2nn(CC#N)cc2-c2ccnc(-c3ccc(Oc4ccccc4)cc3)c2)c1
growth at 0.1 µM (IGROV-1): 86% | growth at 0.1 µM (OVCAR-5): 82% | growth at 1 µM (HL-60(TB)): -27% | growth at 1 µM (MOLT-4): -16% | growth at 10 µM (OVCAR-4): 49.8% | growth at 10 µM (OVCAR-8 [1]): 37.2% | growth at 1 µM (COLO 205 [2]): -94% | growth at 1 µM (SNB-19): 55% | growth at 0.01 µM (SNB-75): 79% | growth at 0.01 µM (U-251): 92% | growth at 0.01 µM (Malme-3M): 77% | growth at 0.001 µM (HT-29 [3]): 95% | growth at 0.001 µM (SK-OV-3): 79% | GI50 (K562): 4.87 µM | LC50 (50% net cell kill) (K562): > 100 µM | TGI (K562): 6.02 µM | GI50 (UACC-257): 2380 nM | TGI (UACC-257): 8.38 µM | CC50 (UACC-257; [10]): 31.7 µM | GI50 (OVCAR-8 [4]): 2080 nM | TGI (OVCAR-8 [4]): 5.54 µM | CC50 (OVCAR-8 [4]; [10]): 21.9 µM | growth at 0.01 µM [5]: 91% | growth at 0.01 µM (MDA-MB-468): 85% | growth at 0.1 µM (CCRF-CEM): 86% | growth at 0.1 µM (NCI-H322M): 95% | growth at 1 µM (UACC-62): 33% | growth at 1 µM (PC-3): -12% | growth at 10 µM (NCI-H460 [6]): 61.4% | growth at 10 µM (COLO 205 [7]): 28.4% | growth at 10 µM (HT-29 [8]): 0.27% | growth at 10 µM (NCI-H23): -75% | growth at 10 µM (NCI-H460 [9]): -88% | growth at 10 µM (TK-10): -89%
